This note sets out measurements from ChEMBL document CHEMBL4825663 (J Med Chem, 2021).

Activity calls are given as the source filed them. The rule behind the calls is not given here. Bounds are passed on as bounds.

Data set [1] in a line: Toxicity in Sprague-Dawley rat assessed as histiocytosis in lymph nodes at 10 to 50 mg/kg, po and measured after 4 to 13 weeks. The class given is organism-based, Lymph node. The conditions noted are these: in vivo, dose lower 10 mg/kg, time lower 4 weeks, dose upper 50 mg/kg, time upper 13 weeks.
Data set [2] can be described thus: Drug distribution in Sprague-Dawley rat liver. The class given is ADME, tissue-based. To be noted: in vivo.
Data set [3] can be described thus: AUClast in Beagle dog at 10 mg/kg, po measured upto 48 hrs by LC-MS/MS analysis. It counts as ADME, organism-based, Canis lupus familiaris. Also on record: route oral, dose 10 mg/kg, time <=48. The conditions noted are these: in vivo. A digest of the protocol: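 Single dose in male Sprague-Dawley rats and male Beagle dogs (n = 3 per species), given 3 mg/kg IV or 10 mg/kg PO. Plasma was sampled to derive Cmax, Tmax, T1/2 and AUClast by each route. Oral bioavailability (F) was calculated from the PO and IV AUClast.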

Data set [4] in a line: Drug distribution in Beagle dog spinal cord. To be noted: in vivo. It counts as ADME, tissue-based, Canis lupus familiaris.
Data set [5] can be described thus: AUClast in Sprague-Dawley rat at 20 mg/kg, po measured upto 24 hrs by LC-MS/MS analysis. To be noted: in vivo. Also on record: route oral, dose 20 mg/kg, time <=24. The class given is ADME, organism-based.
Data set [6] is described as follows: Drug distribution in BALB/c mouse intestine at 20 mg/kg, po measured upto 24 hrs in presence of 10 mg/kg encequidar by LC-MS/MS analysis. The class given is ADME, organism-based. To be noted: in vivo.
A short description of data set [7]: Drug accumulation in Beagle dog plasma at 6 mg/kg, po administered once per week for 4 weeks in presence of 3 mg/kg encequidar by LC-MS/MS analysis. The class given is ADME, organism-based, Canis lupus familiaris. To be noted: in vivo, 672 h.
Data set [8] can be described thus: Toxicity in athymic nude mouse xenografted with human NCI-H460 cells assessed as reduction in body weight at 18 to 24 mg/kg, iv administered every other day for 4 doses monitored for 48 days. It counts as organism-based. To be noted: in vivo, 1152 h, dose 18-24 mg/kg, time 48 day. A digest of the protocol:
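Female athymic NCr-nu mice carried subcutaneous NCI-H460 human lung tumor xenografts. Paclitaxel was given IV at 18 or 24 mg/kg every other day for four doses. Animals were followed for 48 days after tumor implantation, with individual body weights and mortality recorded alongside tumor weights.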
For orientation: Xenograft models place foreign cells or tissue in a host animal.

A short description of data set [9]: AUClast in Sprague-Dawley rat at 20 mg/kg, po measured upto 24 hrs in presence of 10 mg/kg encequidar by LC-MS/MS analysis. It counts as ADME, organism-based. On the set-up: route oral, dose 20 mg/kg, time <=24. To be noted: in vivo.
Data set [10] is described as follows: Ratio of drug concentration in BALB/c mouse liver to plasma at 20 mg/kg, po measured upto 24 hrs in presence of 10 mg/kg encequidar by LC-MS/MS analysis. It counts as ADME, organism-based.
Data set [11] is described as follows: Toxicity in athymic nude mouse xenografted with human NCI-H460 cells assessed as mortality at 30 to 50 mg/kg, po administered every other day for 4 doses in presence of 12 to 20 mg/kg encequidar and monitored for 48 days. The class given is organism-based. The conditions noted are these: in vivo, 1152 h, dose 30-50 mg/kg, time 48 day.
The subject of a further data set is SK-OV-3. In words: Antitumor activity against human SK-OV-3 cells xenografted in athymic nude mouse assessed as tumor growth inhibition in presence of encequidar. The class given is functional.

`COc1cc2c(cc1OC)CN(CCc1ccc(-n3nnc(-c4cc(OC)c(OC)cc4NC(=O)c4cc(=O)c5ccccc5o4)n3)cc1)CC2`: the Activity result in [1] is “Toxic”. Also, the values for the Drug uptake result in [2] and in data set [4] were “Active” and “Not Active”, respectively. Moreover, the AUC(0-t) (as a rule, the area under the concentration-time curve up to a stated or last time point) at 48 h in data set [3] is 724 ng·h/mL.

Regarding `CC(=O)O[C@H]1C(=O)[C@@]2(C)[C@H]([C@H](OC(=O)c3ccccc3)[C@]3(O)C[C@H](OC(=O)[C@H](O)[C@@H](NC(=O)c4ccccc4)c4ccccc4)C(C)=C1C3(C)C)[C@]1(OC(C)=O)CO[C@@H]1C[C@@H]2O` [PACLITAXEL], the AUC(0-t) at 24 h in data set [5] stood at 308 ng·h/mL; in data set [9] it was 3760 ng·h/mL. In addition, the Drug uptake entry in data set [6] is “Active”; in data set [7], “Not Active”. Moreover, the Activity result in data set [8] is “Toxic”; in [11], “Non-Toxic”. For the same compound, in [10], the Kp – broadly, tissue or fluid exposure divided by exposure in the circulation – at 24 h was over 1. For the same compound, the outcome with SK-OV-3 was Active.
